The record followed here is ChEMBL document CHEMBL4007469, “Design and synthesis of dalbergin analogues and evaluation of anti-osteoporotic activity” (Bioorg Med Chem Lett, 2017).

Series [1] deals with Mus musculus. Kind of series: Osteogenic activity in Balb/c mouse drill-hole fracture model assessed as trabecular separation at 1 mg/kg, po qd via gavage for 21 days by micro-CT method (reference value: 0.219 +/- 0.015 millimeter).
For series [2], the system named is Mus musculus. Kind of series: Anti-osteoporotic activity in ovariectomized postmenopausal Balb/c mouse model assessed as induction of femur bone marrow cell differentiation by measuring increase in ALP activity at 1 mg/kg, po qd via gavage for 6 weeks relative to control. The class given is functional. The procedure, abridged: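 Ovariectomized 8-week-old female Balb/c mice given 1.0 mg/kg/day orally by gavage for 6 weeks; bone marrow cells then cultured ex vivo. ALP activity read at 405 nm; mineralized nodules stained with Alizarin Red at day 21 of culture. Mean ± SE versus OVx group.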

Series [3] has as its system Mus musculus. Kind of series: In vivo induction of osteogenesis in Balb/c mouse assessed as bone formation at 5 mg/kg/day, sc over calvarial surface for 5 consecutive days by hematoxylin and eosin staining based fluorescence microscopic method. Type of series: functional, organism-based. The procedure, abridged: (§1)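 Three-week-old Balb/c mice (3 per group) injected subcutaneously over the calvarial surface daily for 5 consecutive days at 0.1, 0.5, 1 and 5 mg/kg/day. Calvaria fixed in 4% formaldehyde, paraffin-embedded, H&E-stained; tetracycline and calcein (20 mg/kg each, ip) given for MAR/BFR histomorphometry; calvarial mRNA by RT-PCR. Mean ± SE, three independent experiments, versus untreated.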

The nature of series [4]: Induction of osteoblast differentiation in mouse calvarial cells assessed as increase in RunX2 mRNA expression at 1 pM after 24 hrs by qRT-PCR method relative to control. Type of series: functional, Calvarial cell. The procedure, abridged: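 Mouse calvarial osteoblasts exposed to 1 pM for 24 h; BMP2, RunX2 and COL1 mRNA by quantitative PCR with GAPDH as internal control. Mean ± SE of three independent experiments versus untreated cells.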

Series [5] relates to Mus musculus. Put plainly: Osteogenic activity in Balb/c mouse drill-hole fracture model assessed as bone volume fraction at 1 mg/kg, po qd via gavage for 21 days by micro-CT method (reference value: 32.924 +/- 3.806%).
Series [6] has as its system Mus musculus. Put plainly: Anti-osteoporotic activity in ovariectomized postmenopausal Balb/c mouse model assessed as increase in OCN gene expression in femur bone at 1 mg/kg, po qd via gavage for 6 weeks by RT-PCR method. The class given is functional, organism-based. The procedure, abridged: (§2)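 Eight-week-old female Balb/c mice, ovariectomized and left 6 weeks for osteopenia to develop; groups sham+vehicle, OVx+vehicle, OVx+1.0 mg/kg/day, dosed once daily by oral gavage for 6 weeks in gum acacia/distilled water vehicle. Mice kept at 21°C, 12 h light/dark, chow and water ad libitum. Femoral bone mRNA or serum measured after sacrifice; mean ± SE versus OVx group.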

Series [7] relates to Mus musculus. Put plainly: Estrogenic effect in uterine of ovariectomized postmenopausal Balb/c mouse model assessed as uterine weight at 1 mg/kg, po qd via gavage for 6 weeks (reference value: 0.025 +/- 0.02 mg). Type of series: ADME, organism-based. The following applies: in vivo, 1008 h.
For series [8], the system named is Mus musculus. Kind of series: Osteogenic activity in Balb/c mouse drill-hole fracture model assessed as increase in BMP2 mRNA level at 1 mg/kg, po qd via gavage for 21 days by RT-PCR method.
The test system of series [9] is Mus musculus. Put plainly: In vivo induction of osteogenesis in Balb/c mouse assessed as bone formation at 0.5 to 1 mg/kg/day, sc over calvarial surface for 5 consecutive days by hematoxylin and eosin staining based fluorescence microscopic method. Type of series: functional, organism-based. The procedure, abridged:
as §1

The test system of series [10] is Mus musculus. Kind of series: Anti-osteoporotic activity in ovariectomized postmenopausal Balb/c mouse model assessed as increase in COL1 gene expression in femur bone at 1 mg/kg, po qd via gavage for 6 weeks by RT-PCR method. Type of series: functional, organism-based. The procedure, abridged:
as §2

The subject of series [11] is Mus musculus. Kind of series: Osteogenic activity in Balb/c mouse drill-hole fracture model assessed as increase in aggrecan mRNA level at 1 mg/kg, po qd via gavage for 21 days by RT-PCR method.
Series [12] deals with Mus musculus. Put plainly: In vivo induction of osteogenesis in Balb/c mouse assessed as increase in OCN mRNA level in calvaria at 1 mg/kg/day, sc over calvarial surface for 5 consecutive days by RT-PCR method relative to control. The class given is functional. The procedure, abridged: as §1
Series [13] has as its system Mus musculus. Put plainly: Anti-osteoporotic activity in ovariectomized postmenopausal Balb/c mouse model assessed as decrease in RANKL mRNA expression at 1 mg/kg, po qd via gavage for 6 weeks by RT-PCR method. The class given is functional, organism-based. The procedure, abridged: as §2
Series [14] deals with Mus musculus. Kind of series: Anti-osteoporotic activity in ovariectomized postmenopausal Balb/c mouse model assessed as improvement in micro-artchitectural parameter in tibia by measuring trabecular number at 1 mg/kg, po qd via gavage for 6 weeks by micro CT-scan analysis (reference value: 1.49 +/- 0.25 /millimeter). The class given is functional. The procedure, abridged: (§3)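 Female Balb/c mice, 8 weeks old, ovariectomized, 6 weeks osteopenia development, then 1.0 mg/kg/day or gum acacia vehicle by oral gavage once daily for 6 weeks (sham, OVx and treated groups). Bones collected after sacrifice for micro-CT of trabecular microarchitecture (BV/TV, Tb.N, Tb.Th, Tb.Sp, SMI) and biomechanical testing of femur and vertebrae (energy, stiffness); mean ± SE versus OVx.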

In series [15] the test system is Mus musculus. Kind of series: Anti-osteoporotic activity in ovariectomized postmenopausal Balb/c mouse model assessed as micro-artchitectural parameter in vertebrae by measuring bone volume fraction at 1 mg/kg, po qd via gavage for 6 weeks by micro CT-scan analysis (reference value: 13.92 +/-1.66%). The class given is functional. The procedure, abridged: as §3

Series [16] concerns Mus musculus. Put plainly: In vivo induction of osteogenesis in Balb/c mouse assessed as increase in COL1 mRNA level in calvaria at 1 mg/kg/day, sc over calvarial surface for 5 consecutive days by RT-PCR method relative to control. The class given is functional. The procedure, abridged:
as §1

Series [17] has as its system Mus musculus. Kind of series: Anti-osteoporotic activity in ovariectomized postmenopausal Balb/c mouse model assessed as vertebrae compressive strength by measuring stiffness at 1 mg/kg, po qd via gavage for 6 weeks by micro CT-scan analysis (reference value: 345.7 +/- 5.08 N/mm). Type of series: functional. The procedure, abridged: as §3
For series [18], the system named is Mus musculus. Put plainly: Anti-osteoporotic activity in ovariectomized postmenopausal Balb/c mouse model assessed as increase in OPG gene expression in femur bone at 1 mg/kg, po qd via gavage for 6 weeks by RT-PCR method. The class given is functional, organism-based. The procedure, abridged:
as §2

Series [19] deals with Mus musculus. Put plainly: Osteogenic activity in Balb/c mouse drill-hole fracture model assessed as structure model index at 1 mg/kg, po qd via gavage for 21 days by micro-CT method (reference value: 2.585 +/- 0.387).
The test system of series [20] is Mus musculus. Put plainly: Anti-osteoporotic activity in ovariectomized postmenopausal Balb/c mouse model assessed as vertebrae compressive strength by measuring energy at 1 mg/kg, po qd via gavage for 6 weeks by micro CT-scan analysis (reference value: 224.75 +/- 1.06 mJ). The class given is functional. The procedure, abridged:
as §3

Series [21] concerns Mus musculus. Kind of series: Anti-osteoporotic activity in ovariectomized postmenopausal Balb/c mouse model assessed as improvement in micro-artchitectural parameter in vertebrae by measuring trabecular separation at 1 mg/kg, po qd via gavage for 6 weeks by micro CT-scan analysis (reference value: 0.288 +/- 0.021 millimeter). Type of series: functional. The procedure, abridged:
as §3

Series [22] has as its system Mus musculus. Put plainly: Estrogenic effect in uterine of ovariectomized postmenopausal Balb/c mouse model assessed as luminal epithelial height at 1 mg/kg, po qd via gavage for 6 weeks (reference value: 0.55 +/- 0.03 umeter). The class given is ADME, organism-based. The following applies: in vivo, 1008 h.

Molecules are shown by their SMILES. Calls of active or inactive are those of the source. The calls are words filed in the database; no cut-off is given here.

Regarding `COc1cc2oc(=O)cc(-c3ccccc3)c2cc1OCCCCCN1CCN(C)CC1`, the Activity in the series on Mus musculus [1] is 0.164 mm; with Mus musculus [5], 44.359%; in the series with Mus musculus [7] it was 0.032 mg; with Mus musculus [14], 2.7 /millimeter; in the series on Mus musculus [15], 23.43%; with Mus musculus [17] it was 381.35 N/mm. Also, the figures for the Activity in the series on Mus musculus [20], with Mus musculus [21] and in the series with Mus musculus [22] were 262.55 mJ, 0.167 mm and 0.66 um, respectively. The “fold change (FC)” value with Mus musculus [2] came to 2; in series [4], 2; in the series with Mus musculus [12], 4; in the series on Mus musculus [16] it was 4. Further, the outcome with Mus musculus [3] was inactive. For the same compound, the result in the series with Mus musculus [6], in the series on Mus musculus [8], in the series on Mus musculus [9], in the series on Mus musculus [10], in the series on Mus musculus [11] and in the series with Mus musculus [13] was Active. Besides, the result in the series with Mus musculus [18] was Active. The Activity_index in the series on Mus musculus [19] turned out to be 0.496.
